SIAE primary = blocks human sialic acid acetylesterase. Q9HAT2. SIAE FP-Rh probe binding, fluorescence polarization. inhibition, % at 9.66 µM. 370,000 tested, 0.69% active;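 active = inhibition above a cutoff: mean of compounds within the control limits plus 3 SD of those, cut at about 17% in these data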
rCAG RNA binder = molecules binding r(CAG) RNA repeats; AID 651821; 370,000 tested, 1.3% active; r(CAG) RNA repeat, TO-PRO-1 dye displacement fluorescence; inhibition, % at 3 µM;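 active = inhibition above the plate cutoff, the mean of all test compounds on that plate plus 3 SD, cut at about 35% in these data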;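 note: higher means more dye released from RNA so lower well fluorescence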
HTRA1 inh = blocks human HTRA1 serine peptidase; recombinant HTRA1, FP-rhodamine activity-based probe, fluorescence polarization; 340,000 tested, 0.5% active; Q92743; inhibition, % at 5.96 µM; in the data active = inhibition above about 36%
mABHD4 FP = ABHD4 (mouse) inhibition, primary FP screen | Q8VD66 | purified mABHD4, FP-Rh probe fluorescence polarization | inhibition, % at 8.92 µM | 370,000 tested, 0.54% active | AID 720543;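 active = inhibition exceeding the mean over every tested compound plus 3 SD, cut at about 30% in these data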
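system = mouse ABHD4 enzyme, wild type | medium = HEPES pH 7.0, NaCl, Pluronic buffer | also added = FP-Rh probe | incubation = Enzyme–compound pre-incubation 45 min, then probe 60 min, both 25 °C | technique = fluorescence polarization, excitation 525 nm, emission 598 nm, BODIPY TMR filters | controls = S159A mutant high control, sample median low control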
TCR CD3 inh = human TCR-CD3 binding inhibition; inhibition, % at 9.4 µM; TAMRA-labeled TCR probe fluorescence, biochemical; AID 651800; 360,000 tested, 0.37% active; in the data active = inhibition above about 19%;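 note: recombinant mutant TCR 2C K166C tagged with TAMRA read by polarization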
PRMT1 FP inh = blocks human protein arginine methyltransferase 1; Q99873; recombinant PRMT1, activity-based probe fluorescence polarization; inhibition, % at 2.79 µM; 370,000 tested, 1.3% active; AID 652257;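 active = inhibition above about 21% made by adding two undisclosed values, limit read from the data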
Target sequence (Q99873 whole entry, looked up): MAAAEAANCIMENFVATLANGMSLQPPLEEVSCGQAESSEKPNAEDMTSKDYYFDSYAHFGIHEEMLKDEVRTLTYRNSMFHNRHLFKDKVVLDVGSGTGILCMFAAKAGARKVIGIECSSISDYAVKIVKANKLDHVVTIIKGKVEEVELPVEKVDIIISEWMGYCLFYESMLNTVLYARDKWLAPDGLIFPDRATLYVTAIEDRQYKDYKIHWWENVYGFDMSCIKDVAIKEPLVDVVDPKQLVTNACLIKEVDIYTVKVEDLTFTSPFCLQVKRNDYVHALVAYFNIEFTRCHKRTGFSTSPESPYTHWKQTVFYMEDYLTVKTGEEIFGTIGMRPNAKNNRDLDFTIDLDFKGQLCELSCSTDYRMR
PRMT1 inh conf = confirmation of human PRMT1 inhibitors; shares compounds with PRMT1 FP inh; recombinant His-PRMT1, activity-based probe fluorescence polarization; inhibition, % at 2.79 µM; 3,300 tested, 42% active; AID 687036;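 active = mean inhibition across replicates above the hit cutoff derived for the earlier primary screen, cut at about 22% in these data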
Hits are given with their value. This is a sample that favours compounds with a hit; in the whole collection about 3.5% have one here.

O=C1CCC[C@H]2Cc3nc4cccc(Cl)c4cc3C[C@]23CCCN13 was read as SIAE primary inactive, mABHD4 FP inactive and PRMT1 FP inh inactive.
For COC(=O)[C@H]1C[C@]2(C(/C=C(\C)CCC=C(C)C)S(=O)(=O)c3ccccc3)c3ccccc3N[C@H]2N1 (stereo partly drawn) the results were SIAE primary inactive, mABHD4 FP inactive and PRMT1 FP inh inactive.
For COc1ccc(C(=O)Oc2ccc(C(=S)N3CCOCC3)cc2)cc1 the results were SIAE primary inactive, rCAG RNA binder inactive, HTRA1 inh inactive, mABHD4 FP inactive, TCR CD3 inh inactive, PRMT1 FP inh 57 and PRMT1 inh conf inactive.
Screening CCOC(=O)C1=C(c2ccccc2)NC(=O)NC1c1ccc(O)c(Cl)c1 (stereo not drawn) returned SIAE primary inactive, rCAG RNA binder inactive, HTRA1 inh inactive, mABHD4 FP inactive, TCR CD3 inh inactive and PRMT1 FP inh inactive.
`Cc1ccc(-c2n[nH]c(=O)c3ccccc23)cc1N` gave SIAE primary inactive, rCAG RNA binder inactive, HTRA1 inh inactive, mABHD4 FP inactive, TCR CD3 inh inactive and PRMT1 FP inh inactive.
For Cc1cc(N2CCN(CCO)CC2)n2nc(C)nc2n1 the results were SIAE primary inactive, rCAG RNA binder inactive, mABHD4 FP inactive and PRMT1 FP inh inactive.
`Cc1cccc(NC(=O)C2C3C=CC(O3)C2C(=O)O)c1C` (stereo not drawn) gave SIAE primary inactive, rCAG RNA binder inactive, HTRA1 inh inactive, mABHD4 FP inactive, TCR CD3 inh inactive, PRMT1 FP inh 33 and PRMT1 inh conf inactive.
Screening CCCc1cc(CN2CCOCC2)c(O)c(CN2CCOCC2)c1O returned SIAE primary inactive, rCAG RNA binder inactive, HTRA1 inh inactive, mABHD4 FP inactive, TCR CD3 inh inactive, PRMT1 FP inh 64 and PRMT1 inh conf 64.
Screening Cc1ccc(NC(=O)CN2C(=O)N/C(=C/c3ccc(C)o3)C2=O)cc1 returned SIAE primary inactive, rCAG RNA binder inactive, HTRA1 inh inactive, mABHD4 FP inactive, TCR CD3 inh inactive, PRMT1 FP inh 76 and PRMT1 inh conf inactive.
`COC(=O)CCC(=O)OC1(C)C(=O)C2=CN(C3CC3)C(c3ccc(OC)cc3)=CC2=C(Br)C1=O` (stereo not drawn) gave SIAE primary inactive, rCAG RNA binder inactive, HTRA1 inh inactive, mABHD4 FP inactive, TCR CD3 inh inactive and PRMT1 FP inh inactive.
Cc1cccc(Cn2cc(COC(=O)N3CCCC3)nn2)c1 was read as SIAE primary inactive, rCAG RNA binder inactive, mABHD4 FP inactive and PRMT1 FP inh inactive.
COc1ccc(CNCC#Cc2ccccc2)cc1 was read as SIAE primary inactive, rCAG RNA binder inactive, mABHD4 FP inactive and PRMT1 FP inh inactive.
For O=C(CNC(=O)c1cccs1)OCC(=O)c1ccc([N+](=O)[O-])cc1 the results were SIAE primary inactive, rCAG RNA binder inactive, HTRA1 inh inactive, mABHD4 FP inactive, TCR CD3 inh inactive, PRMT1 FP inh 60 and PRMT1 inh conf 51.
For Cc1cc(C)c(NC(=S)NCC2CCN(C(C)c3ccccc3)C2)c(C)c1 (stereo not drawn) the results were SIAE primary inactive, rCAG RNA binder inactive, HTRA1 inh inactive, mABHD4 FP inactive, TCR CD3 inh inactive, PRMT1 FP inh 42 and PRMT1 inh conf 72.
`CC(C)c1cc(C(=O)N(C2CCCCC2)C2CCCCC2)no1` gave SIAE primary inactive, rCAG RNA binder inactive, mABHD4 FP inactive and PRMT1 FP inh inactive.
Screening COc1ccc2nc3ccccc3[n+]([O-])c2c1 returned SIAE primary inactive, rCAG RNA binder inactive, HTRA1 inh inactive, mABHD4 FP inactive, TCR CD3 inh inactive, PRMT1 FP inh 37 and PRMT1 inh conf 27.
For Cc1cccc(NC(=O)CN2C(=O)N/C(=C/c3ccc(C)o3)C2=O)c1 the results were SIAE primary inactive, rCAG RNA binder inactive, HTRA1 inh inactive, mABHD4 FP inactive, TCR CD3 inh inactive, PRMT1 FP inh 65 and PRMT1 inh conf 50.
Screening Cc1ccc[n+](-c2nc([O-])sc2C=O)c1 returned SIAE primary inactive, rCAG RNA binder inactive, HTRA1 inh inactive, mABHD4 FP inactive, TCR CD3 inh inactive, PRMT1 FP inh 57.6 and PRMT1 inh conf 62.5.
Screening C#CCN1CC(N2CCN(CCO)CC2)CS1(=O)=O (stereo not drawn) returned SIAE primary inactive, rCAG RNA binder inactive, mABHD4 FP inactive and PRMT1 FP inh inactive.
Screening N#C/C(=C(/O)CN1CCOCC1)c1nc(-c2ccccc2)cs1 returned SIAE primary inactive, rCAG RNA binder inactive, HTRA1 inh inactive, mABHD4 FP inactive, TCR CD3 inh inactive and PRMT1 FP inh inactive.
O=C(C1CC(=O)N(C2CCCC2)C1)N1CCN(c2ccccc2F)CC1 (stereo not drawn) was read as SIAE primary inactive, rCAG RNA binder inactive, HTRA1 inh inactive, mABHD4 FP inactive, TCR CD3 inh inactive and PRMT1 FP inh inactive.
For O=S(=O)(c1cccc2cccnc12)N1CCC(c2cn3ccccc3n2)CC1 the results were SIAE primary inactive, rCAG RNA binder inactive, mABHD4 FP inactive and PRMT1 FP inh inactive.
Screening CCOC(=O)C1CCN(S(=O)(=O)c2ccc(C)c(C(=O)NC3CCCCC3)c2)CC1 returned SIAE primary inactive, rCAG RNA binder inactive, HTRA1 inh inactive, mABHD4 FP inactive, TCR CD3 inh inactive and PRMT1 FP inh inactive.
Screening Cc1n[nH]c(C)c1S(=O)(=O)NCCc1ccccc1 returned SIAE primary inactive, rCAG RNA binder inactive, mABHD4 FP inactive and PRMT1 FP inh inactive.
Screening CC[C@@H]1C=C(C(=O)O)[C@H](c2ccc(OC)c(OC)c2)N1S(=O)(=O)c1ccc(C)cc1 returned SIAE primary inactive, rCAG RNA binder inactive, HTRA1 inh inactive, mABHD4 FP inactive, TCR CD3 inh inactive and PRMT1 FP inh inactive.
